# Bioassay records (PubChem)
# PG9 binder = small molecules binding HIV-1 gp120 antibody PG9; AID 624416; inhibition, % at 6.7 µM; 360,000 tested, 0.43% active; TR-FRET gp120-PG9 antibody binding; in the data active = inhibition above about 8.5%
# Rin1-Abl PPI inh = blocks binding of human Rin1 to Abl | P00519+Q13671 | TR-FRET Rin1/Abl binding, biochemical | inhibition, % at 7.35 µM | 360,000 tested, 0.4% active | AID 588664; in the data active = inhibition above about 5%, passing the limit was not always enough
# Rev-erbA mod = modulators of human Rev-erb alpha DNA binding | P20393 | Rev-erbα–FITC-DNA binding, fluorescence polarization, 90 min | activity, % at 10 µM | 370,000 tested, 0.79% active | AID 1259318;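 active = activity above about 14%, limit read from the data; passing the limit was not always enough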;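 note: 0% = DMSO wells with 35 nM protein and 100% = DMSO wells with 750 nM protein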
# Tb MetRS inh = blocks T. brucei methionyl-tRNA synthetase activity. purified T. brucei MetRS, ATP depletion, Kinase-Glo luminescence. inhibition, % at 11.9 µM. 360,000 tested, 0.4% active. AID 624268;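 active = inhibition above a per-plate cutoff of the control wells' mean inhibition plus 3 SD, cut at about 5.5% in these data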;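 note: 0% = DMSO wells median and 100% = median of wells with control inhibitor compound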
#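 Dosing: 11.9 µM compound single dose, 0.9% DMSO; Assay system: purified T. brucei MetRS enzyme; Measured by: Kinase-Glo luciferase luminescence reporting remaining unconsumed ATP; Schedule: 15 min plus 2 h at 25 °C.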
# Rin1 Abl conf = Rin1-Abl interaction inhibition confirmation; shares compounds with Rin1-Abl PPI inh; TR-FRET Rin1-Abl binding, purified proteins; inhibition, % at 7.35 µM; 1,300 tested, 49% active
# GFP quencher = counter-screen for Rin1-Abl inhibitors: GFP fluorescence quenchers. shares compounds with Rin1-Abl PPI inh. inhibitors/quenchers counterscreen. inhibition, % at 6.75 µM. 1,300 tested, 8.5% active. AID 602125;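 note: ABL1-eGFP fusion protein alone without its partner RIN1-SBP; 0% = protein with vehicle and 100% = wells lacking protein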
# GFP quench DR = counter-screen for Rin1-Abl inhibitors: GFP quenchers, dose response. shares compounds with Rin1-Abl PPI inh. GFP fluorescence interference/quenching counterscreen. IC50, µM. 230 tested, under 10 active. AID 602182; call rule not given here;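 note: ABL1-eGFP fusion protein alone without its RIN1 binding partner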
# Starred values were filed as active, the others as inactive; / = not tested or not shown; ! = not active in a repeat. In the library only some 1.8% were active in any assay of this set; here they are far more common. Cut-off read from the data, not from the text of the source, unless noted: active = inhibition above about 6.5%; inactive = the rest.
SMILES,PG9 binder,Rin1-Abl PPI inh,Rev-erbA mod,Tb MetRS inh,Rin1 Abl conf,GFP quencher,others
CCOC(=O)CCCCC(=O)c1[nH]c(=O)[nH]c1CN1CCOCC1,0,80*,-4,0,88*,-1,GFP quench DR=>68
COc1cc(OC)cc(C(=O)NCC(=O)NC(C)c2ccccc2)c1 (configuration not stated),1,-1,5,-1,/,/,
COc1ccc(CCNC(=O)c2ccc3c(c2)ncn3C2CCCCC2)cc1,/,/,-5,/,/,/,
CCN(CC)c1ncnc2c1ncn2[C@H]1CN(Cc2ccncc2)C[C@@H](CO)O1,-1,7.7*,-14,0,-3,0,
CC(C)(C)c1ccc(-c2nnc(SCC(=O)Nc3ccc(S(=O)(=O)Nc4nccs4)cc3)n2Cc2ccco2)cc1,/,/,-3,/,/,/,
COC(=O)c1ccc(COC(=O)C23CC4CC(CC(O)(C4)C2)C3)o1,0,20*,-2,0,17*,1,GFP quench DR=>68
COc1ccc(NC(=O)C2(C)Cc3c(-c4cccc(C(N)=O)c4)ccnc3O2)cc1 (configuration not stated),-2,10*,-4,0,3,1,
O=C(NCc1ccccc1)c1ccccc1Br,2,7.8*,-5,-1,-3,-1,
CCOC(=O)CCCCC(=O)c1[nH]c(=O)[nH]c1CSc1nc2ccccc2[nH]1,-4,84*,-5,0,88*,0,GFP quench DR=>68
COC(=O)c1ccc(CSc2nnc(-c3c[nH]c4ccccc34)n2C)o1,1,26*,-2,2,32*,0,GFP quench DR=>68
O=C(NCc1ccco1)c1sc2cc(Cl)ccc2c1Cl,0,-9,0,0,/,/,
Cc1ccc(CNC(=O)CN(C)S(=O)(=O)c2ccc(F)cc2)cc1,-1,-3,3,-1,/,/,
COC(=O)[C@]12C[C@H](CC(=O)NCCc3ccccc3OC)C(=O)N(Cc3ccc(Cl)cc3Cl)C1=C[C@H](C1CCCC1)O[C@@H]2C,/,/,4,/,/,/,
OC[C@@H]1CN(Cc2ccc(Cl)cc2)C[C@H](n2cnc3c(NC4CCC4)ncnc32)O1,0,12*,7,0,9.4*,-1,
O=C(Nc1ccccc1-c1nc2ccccc2s1)c1ccco1,7,-3,5,0,/,/,
Cc1ccc(-n2c(SCC(=O)N3Cc4ccccc4CC3C(=O)O)nnc2-c2cccnc2)c(C)c1 (configuration not stated),0,7.0*,0,0,18*,2,GFP quench DR=>68
CCOc1ccc(/C(O)=C2/C(=O)C(=O)N(CCN(CC)CC)C2c2cccs2)cc1 (configuration not stated),1,-6,19,0,/,/,
C=CCOc1ccc(/C=N/NC(=O)C(=O)Nc2ccccn2)cc1OC,1,6.5*,1,1,14*,-1,
CC(=O)CC/C=C(\C)CC/C=C(\C)CC/C=C(\C)CCC=C(C)C,/,/,-4,/,/,/,
C=CCCC1CN(Cc2ccc(OC)cc2)S(=O)(=O)c2c(Oc3ccc(C)cc3)cccc2O1 (configuration not stated),-1,/,7,/,/,/,
CC(C)NC1(C(N)=O)CCNCC1,-1,-1,-1,0,/,/,
O=C(NCC1CCCCC1)c1[nH]c(C(F)(F)F)nc1-c1ccccc1,1,0,-5,-1,/,/,
COCc1[nH]nc2c1C(c1ccc(F)cc1)N(c1ccc(OC)cc1)C2=O (configuration not stated),1,/,4,/,/,/,
O=C(Nc1ccc(S(=O)(=O)Nc2ccccc2)cc1)C1CC1,-2,11*,-5,0,0,-1,
COc1ccc(CNC(=O)[C@@H](Cc2ccccc2)NC(=O)[C@H]2O[C@@H](n3ccc(=O)[nH]c3=O)[C@H](O)[C@@H]2O)cc1,-1,/,0,/,/,/,
SMILES,PG9 binder,Rin1-Abl PPI inh,Rev-erbA mod,Tb MetRS inh,Rin1 Abl conf,GFP quencher,others
O=C(c1ccco1)N1CCN(C(=S)Nc2ccccc2C(F)(F)F)CC1,-1,1,5,0,/,/,
Cc1cc(Br)ccc1NC(=O)CSc1nnc(CN2CCOCC2)n1C,1,10*,-1,-1,6,1,
N#Cc1c(-c2ccc(F)cc2)cc(-c2ccccc2)nc1SCC(=O)NCC(=O)O,0,0,5,0,/,/,
O=C(C1CCN(c2nnc(N3CCCC3=O)s2)CC1)N1CCN(Cc2ccc3c(c2)OCO3)CC1,0,10*,-1,0,5,-1,
NC(=O)[C@H]1OC(O)[C@H](O)[C@@H](O)[C@@H]1O (some centres not stated),/,/,4,/,/,/,
OC[C@@H]1CN(Cc2ccc(-c3ccccc3)cc2)C[C@H](n2cnc3c(NC4CC4)ncnc32)O1,0,26*,2,0,21*,-1,GFP quench DR=>68
N#Cc1c(-c2ccccc2Cl)cc(C2CC2)nc1N,2,2,2,0,/,/,
COc1cccc(N2CC(C(=O)Nc3ccc(C(=O)OC(C)C)cc3)CC2=O)c1 (configuration not stated),-1,17*,3,-1,14*,-1,
CC1CC(C)CN(C(=O)CSc2nnc3ccccn23)C1 (configuration not stated),-3,0,-12,0,/,/,
CN1CCN(c2ccc(CNC(=O)C3Cc4c(-c5cccc(F)c5)ccnc4O3)cc2)CC1 (configuration not stated),0,6.5*,2,1,5,1,
COC(=O)C1=C[C@@H](C(=O)OC)[C@@H]2C3=C(C(=O)[C@@]2(C)NC(=O)c2ccccc2)[C@H](C)C(C(=O)OC)=C(C(=O)OC)[C@@H]3C1,-1,3,0,0,/,/,
COc1cc(/C=C(/C#N)c2ccccc2)ccc1Oc1ccc([N+](=O)[O-])cn1,1,0,-2,-1,/,/,
Cc1cc(C(=O)Nc2c[nH]c(=O)[nH]c2=O)ccc1[N+](=O)[O-],1,10*,0,-1,-1,-1,
O=C(NCc1ccccc1)c1c(O)c2cccc3c2n(c1=O)CCC3,4,-2,-5,0,/,/,
O=S1(=O)CC(N2CCC(c3ccccc3)CC2)CN1Cc1cn(Cc2ccc(C(F)(F)F)cc2)nn1 (configuration not stated),1,/,8,/,/,/,
COc1ccc(C(NC(C)=O)c2cc(Cl)c3cccnc3c2O)cc1 (configuration not stated),0,8.2*,4,-1,7.0*,1,
CCCN(C(=O)c1ccco1)c1nnc(-c2ccncc2)s1,0,-2,1,0,/,/,
O=C(NC1CCCC1)c1cc(S(=O)(=O)N2CCCC2)ccc1Cl,-1,7.6*,-2,0,-1,0,
